Hits are enriched below; roughly 2.2% of the tested compounds scored in any of these assays.
Runt-SMMHC FRET = Runt domain-CBFb-SMMHC interaction inhibition; inhibition, % at 20 µM; actives 0.74% (n = 220,000); Cerulean-Runt/Venus-CBFb-SMMHC FRET ratio 530/480, 1 h;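 active = mean inhibition across duplicate retests at 20 µM reaching about 50%, limit read from the data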;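 also: inhibitors lower the FRET ratio by blocking Runt binding to CBFb-SMMHC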
PERK inh = inhibitors of human PERK kinase; Q9NZJ5; CHO PERK-DD fusion, SEAP luminescence translation reporter; inhibition, % at 5.6 µM; actives 0.17% (n = 220,000); AID 1416;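 active = inhibition above the mean inhibition of all tested compounds plus 3 SD, set separately per screening campaign, cut at about 2.9% in these data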;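 also: PERK kinase domain activated by AP20187 dimerizer at 100 nM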
Runt-CBFb FRET = blocks binding of human RUNX1 Runt domain to CBFb | Q01196+Q13951 | Cerulean-Runt/Venus-CBFb FRET ratio 530/480, 1 h | inhibition, % at 20 µM | actives 0.46% (n = 220,000) | AID 1496;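 active = inhibition over about 50% at 20 µM in the single-dose screen, limit read from the data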
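System: Cerulean-labeled Runt domain protein | Quantity: 100 nM of each labeled protein | Schedule: 1 h compound exposure, room temperature | Detection: Fluorescence energy transfer, 422 nm excitation, 530/480 nm emission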
eIF4E 4G PPI = blocks eIF4E binding to eIF4G; TR-FRET eIF4E-eIF4GI(517-606) binding, 2 h; AID 782; actives 0.37% (n = 220,000); P63073+Q04637; inhibition, % at 21.7 µM;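 active = inhibition above about 30%, limit read from the data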
RanGTP-Impb inh = inhibitors of RanGTP-importin-beta interaction, primary screen, biochemical, FRET, CFP-Ran, YFP-importin-beta, homogeneous. cell-free CFP-Ran/YFP-importin-beta FRET ratio. inhibition, % (test concentration not listed). actives 1.1% (n = 300,000);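 active = more than half of the replicate wells show a fall in the fluorescence ratio signal beyond about 16%, limit read from the data, passing the limit was not always enough; inconclusive = exactly half of the replicate wells pass the set limit; inactive = fewer than half of replicates pass the limit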
Hck-Nef inh = inhibitors of human Hck kinase activated by Nef; Recombinant Hck-YEEI plus Nef, Z-Lyte FRET kinase assay; inhibition, % at 20 µM; actives 0.68% (n = 220,000);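 active = Hck-Nef kinase inhibition above about 50%, limit read from the data; inactive = inhibition below that limit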
YIC FRET counter = counter-screen for RanGTP-importin-beta inhibitors: YIC FRET probe; shares compounds with RanGTP-Impb inh; Purified YIC probe, intramolecular FRET ratio YFP/CFP; IC50, µM; actives 40% (n = 1,000); AID 435026;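 active = fitted half-maximal inhibitory concentration no more than tenfold above the top dose tested; inconclusive = flat fit with 30 to 70% activity, or poor fit; inactive = half-maximal concentration beyond tenfold above the top dose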
Numbers stand for hits; – = inactive; ? = inconclusive; · = not tested or not shown.

SMILES	Runt-SMMHC FRET	PERK inh	Runt-CBFb FRET	eIF4E 4G PPI	RanGTP-Impb inh	Hck-Nef inh	YIC FRET counter
O=C(CSc1nncn1-c1ccccc1)c1c[nH]c2ccccc12	–	–	–	–	–	–	·
COCCCNC(=O)c1ccccc1Sc1ccc(NC(C)=O)nc1	–	–	–	–	–	–	·
COCCN1C=C(C(=O)OC)C(c2ccc(Cl)cc2)C(C(=O)OC)=C1	104.9	–	93.8	–	41.0	74.6	13.2
CCCc1c2ccccc2nc2ccccc12	52	–	–	–	21	–	9.6
NS(=O)(=O)c1ccc(CCNC(=O)C(=O)c2c[nH]c3ccccc23)cc1	–	–	–	–	17	–	–
CCn1c(SCC(=O)NC(=O)NC(C)(C)C)nc2ccccc21	–	–	–	–	–	–	·
CC1(C)CC(NCCN2CCN(C3=CC(=C(C#N)C#N)CC(C)(C)C3)CC2)=CC(=C(C#N)C#N)C1	–	–	–	–	–	–	·
COc1ccccc1C1CC(c2ccc(Cl)cc2)Nc2nc(N)nn21 (stereo not drawn)	–	–	–	–	18	–	–
CCN(C(=O)c1ccc(Cl)cc1[N+](=O)[O-])c1ccccc1C	–	–	–	–	19	–	–
CCC1(C(=O)OC)NC(c2cccc(F)c2)C2C(=O)N(C)C(=O)C21 (stereo not drawn)	·	–	·	–	20	–	–
CCS(=O)(=O)N1CCC(C(=O)NCc2cccnc2)CC1	–	–	·	–	–	–	·
COc1cc(-c2c(C#N)c(N)nc(SCc3ccncc3)c2C#N)cc(OC)c1OC	–	–	–	–	–	–	·
COc1cc(C(=O)Oc2c(CN3CCOCC3)cc(Cl)c3cccnc23)cc(OC)c1OC	–	–	–	–	16.1	–	–
CCC(=O)Nc1ccc2ccccc2c1	–	–	–	–	–	–	·
S=C(N/N=C/c1ccc(Cl)c(Cl)c1)Nc1ccccc1Cl	–	–	–	–	–	–	·
CCOC(=O)C(/C(N)=N/C(=O)Nc1ccccc1)=C(\C)O	–	–	–	–	–	–	·
O=C(c1cc2c(=O)n3ccccc3nc2s1)N1CCN(Cc2ccccc2)CC1	·	·	·	·	21	·	–
CN(C)S(=O)(=O)c1cccc(C(=O)Nc2ccccc2[N+](=O)[O-])c1	–	–	–	–	–	–	·
COc1cc(/C=N/NC(=O)c2cc(C)oc2C)ccc1O	–	–	–	–	24	–	–
CC1(C)CC(=O)CC(=Nc2ccc3[nH]c(=O)[nH]c3c2)C1	–	–	–	–	29	–	–
CC1CCCCN1C(=O)Cn1c(=O)oc2cc(S(=O)(=O)N3CCCC3)ccc21 (stereo not drawn)	·	·	·	·	17	·	–
COc1ccc(C(C)=O)cc1CSc1nc2ccccc2c(=O)n1-c1ccccc1C	–	–	–	–	–	–	·
CCOC(=O)/C(C#N)=C/c1c(N2CCN(c3ccc(OC)cc3)CC2)nc2c(C)cccn2c1=O	·	·	·	·	20.5	·	–
O=C(Oc1ccc2ccc(=O)oc2c1)c1ccccc1	·	·	·	·	–	·	·
CCCC(=O)C1=C(O)C(C(=O)OC)C(C)(C)CC1=NCCc1ccc(OC)c(OC)c1 (stereo not drawn)	–	–	–	–	–	–	·
COc1ccc(C(=O)N/N=C/c2c(CO)cnc(C)c2O)cc1	88	–	–	–	22	–	1.5
Cc1cc(C)c(C#N)c(Nc2ccccc2C)n1	·	·	·	·	19	·	–
CCn1c(=O)n(CC(=O)Nc2cccc(OC)c2)c(=O)c2ccccc21	–	–	–	–	–	–	·
Cc1c(CC(=O)N2CCN(C(=O)C3COc4ccccc4O3)CC2)c(=O)oc2cc(O)c(Cl)cc12 (stereo not drawn)	·	·	·	·	44	·	2.9
CC1CCc2[nH]c3ccc(C(=O)N(C)CC(=O)Nc4ccccc4Br)cc3c2C1 (stereo not drawn)	·	·	·	·	–	·	·
